Tests used:
MRP2 = test: Permeability across dog MDCK cells expressing MRP2; format: ADME, cell-based, Canis lupus familiaris; conditions: read-out: permeability
Caco-2 [1] = test: Ratio of permeability from basolateral to apical side over apical to basolateral side of human Caco-2 cell membrane at 10 uM; format: ADME, cell-based; conditions: caco-2, 10 µM
Outline: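 Caco-2 monolayers seeded at 1x10^5 cells/cm2, grown 21-25 days, TEER >600 Ohm/cm2. Compound at 10 µM in HBSS pH 7.4 added to apical or basal donor side; 2 h at 37°C with shaking. Both sides sampled, quantified by LC/MS/MS.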

Caco-2 [2] = test: Ratio of permeability from basolateral to apical side over apical to basolateral side of human Caco-2 cell membrane at 10 uM in presence of MRP2 inhibitor MK571; conditions: caco-2, 10 µM

Papp (MRP2) | Ratio (Caco-2 [1]) | Ratio (Caco-2 [2]) | SMILES
3 ×10⁻⁶ cm/s | 1.35 |  | NC(=O)Nc1cn(-c2ccc(-c3ccc(O)cc3)c(F)c2)nc1C(N)=O
3 ×10⁻⁶ cm/s | 26.02 | 2.53 | Cc1cc(O)ccc1-c1ccc(-n2cc(NC(N)=O)c(C(N)=O)n2)cc1C

Source: ChEMBL document CHEMBL1145516, “Structure-activity relationships for interaction with multidrug resistance protein 2 (ABCC2/MRP2): the role of torsion angle for a series of biphenyl-substituted heterocycles” (Drug Metab Dispos, 2007)
